Calls of active or inactive are those of the source. No cut-off for these calls is given here. Where only a bound is given, the exact number is not on record here.

Assay [1] deals with T1, Geranylgeranyl pyrophosphate synthase (Homo sapiens) (UniProt O95749).
T1 sequence (whole entry): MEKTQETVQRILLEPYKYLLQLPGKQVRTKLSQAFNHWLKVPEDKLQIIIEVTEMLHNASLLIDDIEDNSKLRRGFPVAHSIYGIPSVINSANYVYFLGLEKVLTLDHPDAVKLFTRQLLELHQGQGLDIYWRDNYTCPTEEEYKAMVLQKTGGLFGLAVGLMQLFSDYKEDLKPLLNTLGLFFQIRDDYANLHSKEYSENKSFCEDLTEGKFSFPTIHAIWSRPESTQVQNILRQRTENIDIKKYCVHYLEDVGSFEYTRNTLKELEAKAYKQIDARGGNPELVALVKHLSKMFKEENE
The assay can be described thus: Inhibition of GGDPS in human RPMI-8226 cells assessed as lowest effective concentration required to show unmodified Rap1a band after 48 hrs by immunoblot analysis. In kind it is cell-based. Put shortly:
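RPMI-8226 myeloma cells exposed to drugs for 48 hrs, with lovastatin as positive control. Lysate protein quantified by BCA. Equal amounts run on SDS-PAGE, blotted to PVDF, and probed for H-Ras, Rap1a (antibody recognises only unmodified protein) and β-tubulin as loading control. Detection by HRP secondary antibodies and ECL.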
Background: A western blot detects proteins with antibodies after separation by electrophoresis.

The target of assay [2] is T1, Geranylgeranyl pyrophosphate synthase (Homo sapiens). Put plainly: Inhibition of GGDPS in human RPMI-8226 cells assessed as lowest effective concentration required for increase in intracellular lambda chain level after 48 hrs by ELISA. In kind it is cell-based.
Assay [3] is filed under the species Homo sapiens. The assay can be described thus: Selectivity ratio of IC50 for FDPS (unknown origin) to IC50 for GGDPS (unknown origin).
The target of assay [4] is T2, Geranylgeranyl pyrophosphate synthase (Homo sapiens, UniProt O95749).
T2 sequence (O95749 whole entry): T1 sequence (whole entry)
The assay can be described thus: Inhibition of recombinant GGDPS (unknown origin) using [14C] IPP and FPP as substrate preincubated for 10 mins followed by substrate addition and measured after 30 min by liquid scintillation counting method. The essentials:
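Recombinant GGDPS used, run by a previously described method. Each compound tested in duplicate at multiple concentrations across three independent experiments. IC50 derived from concentration-response curves.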

Assay [5] concerns the target T3, Farnesyl pyrophosphate synthase (Homo sapiens, UniProt P14324).
T3 sequence (P14324 whole entry): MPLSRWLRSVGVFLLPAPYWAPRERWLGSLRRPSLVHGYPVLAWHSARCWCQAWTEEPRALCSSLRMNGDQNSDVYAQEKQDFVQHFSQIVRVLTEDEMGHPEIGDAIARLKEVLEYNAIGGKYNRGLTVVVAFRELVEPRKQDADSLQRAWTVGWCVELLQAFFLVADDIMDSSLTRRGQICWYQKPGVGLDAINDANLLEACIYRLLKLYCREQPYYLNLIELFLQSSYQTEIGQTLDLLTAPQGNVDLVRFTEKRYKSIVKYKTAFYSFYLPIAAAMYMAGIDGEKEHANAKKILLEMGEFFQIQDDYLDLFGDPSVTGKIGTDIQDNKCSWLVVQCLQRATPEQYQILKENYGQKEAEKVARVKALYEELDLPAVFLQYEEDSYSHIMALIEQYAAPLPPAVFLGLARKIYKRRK
Put plainly: Inhibition of recombinant FDPS (unknown origin) using [14C] IPP and GPP as substrate preincubated for 10 mins followed by substrate addition and measured after 30 min by liquid scintillation counting method.

The species entered for assay [6] is Rattus norvegicus. The assay can be described thus: Inhibition of recombinant rat GGtase-1 expressed in Escherichia coli using dansyl-GCVLS and geranylgeranyl pyrophosphate as substrate at 100 uM after 2 hrs by fluorescence microplate reader analysis relative to control. Put shortly: (§1)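 Recombinant FTase and GGTase I assayed with dansyl-GCVLS and dansyl-GCVLL peptides by a modified Temple et al. method. Fluorescence change followed over time on a microplate reader. Duplicates at multiple concentrations, up to 100 μM, in three independent experiments. IC50 taken from concentration-response curves.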

For assay [7], the species on record is Rattus norvegicus. The assay can be described thus: Inhibition of recombinant rat FTase expressed in Escherichia coli using dansyl-GCVLS peptide and farnesyl pyrophosphate as substrate at 100 uM after 1 hr by fluorescence microplate reader analysis relative to control. Put shortly:
as §1

For assay [8], the species on record is Rattus norvegicus. The assay can be described thus: Inhibition of recombinant rat GGtase-1 expressed in Escherichia coli using dansyl-GCVLS and geranylgeranyl pyrophosphate as substrate after 2 hrs by fluorescence microplate reader analysis. The essentials: as §1

In the case of `CC(C)=CCC/C(C)=C/C(=O)NCCC(P(=O)(O)O)P(=O)(O)O` (mixture of isomers), the LED in assay [1] and in assay [2] was 10 µM in each case.

Usually IC50 stands for the point on the concentration scale where inhibition reaches its midpoint. As to `CC(C)=CCCC(=O)NCCC(P(=O)(O)O)P(=O)(O)O`, the LED in assay [1] and in assay [2] was 50 µM throughout. The Ratio IC50 in assay [3] was 3.1. Also, the IC50 in assay [4] was 14.4 µM; in assay [5], 44.4 µM.

As usually defined, the inhibition is the percentage by which the read-out fell short of the control. Consider `CC(C)=CCC/C(C)=C/CCC(=O)NCCC(P(=O)(O)O)P(=O)(O)O`, for which the inhibition entry in assay [6] and in assay [7] was “inactive” each time. For the same compound, the LED in assay [1] and in assay [2] was 1 µM in each case. Further, the Ratio IC50 in assay [3] was 17.9. Also, the values for the IC50 in assay [4] and in assay [5] were 0.8 µM and 14.3 µM, respectively.

On to `CC(C)=CCC/C(C)=C\CCC(=O)NCCC(P(=O)(O)O)P(=O)(O)O`, for which the inhibition entry in assay [6] and in assay [7] was “inactive” in each case. Further, the LED in assay [1] and in assay [2] was 0.5 µM in each case. In addition, in assay [3], the Ratio IC50 worked out at 28.8. Also, the IC50 was determined as 1.1 µM in assay [4] and 31.7 µM in assay [5].

Regarding `CC(C)=CCC/C(C)=C\CC(=O)NCCC(P(=O)(O)O)P(=O)(O)O`, the inhibition entry in assay [6] and in assay [7] was “inactive” each time. Further, the LED in assay [1] and in assay [2] was 5 µM in each case. Also, the Ratio IC50 in assay [3] was found to be 2.1. The IC50 in assay [4] worked out at 3.7 µM; in assay [5], 7.8 µM.

On to `CC(C)=CCC/C(C)=C\CCn1cc(CC(P(=O)(O)O)P(=O)(O)O)nn1`, for which the LED in assay [1] and in assay [2] was 0.03 µM throughout. Further, the Ratio IC50 in assay [3] was found to be 445. Moreover, the IC50 in assay [5] is 33.3 µM.

In the case of `CC(C)=CCC/C(C)=C\C(=O)NCCC(P(=O)(O)O)P(=O)(O)O`, the LED in assay [1] and in assay [2] was 50 µM in each case. The inhibition in assay [7] is less than 30%.

As for `CC(C)=CCC[C@@H](C)CC(=O)NCCC(P(=O)(O)O)P(=O)(O)O`, the inhibition entry in assay [6] and in assay [7] was “inactive” throughout. The LED in assay [1] and in assay [2] was 5 µM throughout. Moreover, the Ratio IC50 in assay [3] was 14.3. For the same compound, the values for the IC50 in assay [4] and in assay [5] were 3.4 µM and 48.5 µM, respectively.

As for `CC(C)=CCC[C@H](C)CC(=O)NCCC(P(=O)(O)O)P(=O)(O)O`, the inhibition entry in assay [6] and in assay [7] was “inactive” in each case. The LED in assay [1] and in assay [2] was 50 µM in each case. For the same compound, in assay [3], the Ratio IC50 amounted to 5.1. Moreover, the IC50 in assay [4] amounted to 5.4 µM; in assay [5], 27.8 µM.

As for `CC(C)=CCC/C(C)=C/C(=O)NCCC(P(=O)(O)O)P(=O)(O)O`, in assay [8], the inhibition result was “inactive”. The LED in assay [1] and in assay [2] was 5 µM throughout.

The values above are taken from ChEMBL document CHEMBL4725285, “Amides as bioisosteres of triazole-based geranylgeranyl diphosphate synthase inhibitors” (Bioorg Med Chem, 2020).
